Assay results from the array DNA melting data of Ke et al. (doi:10.1101/2024.01.08.574731).

What was measured:
[1] = folding enthalpy; higher = less favourable; fluorescence melt of hairpins on a sequencing array, two-state fit; details: sodium 0.088 M
In short: (§1)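 Folding enthalpy and melting temperature were estimated with bootstrapped two-state fits and combined across four replicates by inverse-variance weighting, with fitted temperatures raised by 9.35 °C to match UV melts. The data were Cy3 fluorescence of library hairpins, with annealed Cy3 and quencher oligos, on a sequenced MiSeq flow cell in 50 mM Na-HEPES pH 8.0, 25 mM NaCl, imaged in 2.5 °C steps up to 60 °C and normalised to pre-quench Cy3 and control constructs.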

[2] = melting temperature; fluorescence melt of hairpins on a sequencing array, two-state fit, raised by 9.35 °C to match UV melts; details: sodium 0.088 M
In short: as §1

Sequence	folding enthalpy [1]	Tm [2]
GATGCGGGAAACCACATC ((((.((....)).))))	-35.8 kcal/mol	44.8 °C
GGTGCCGAAAGGCGAACC ((((((....)))..)))	-15 kcal/mol	46.9 °C
TGACGGAAACGTCA (((((....)))))	-23.7 kcal/mol	52.5 °C
ACCCGGAAACGGGT (((((....)))))	-19.5 kcal/mol	58.1 °C
GAAGTCCGAAAGGAGTTC (((.(((....))).)))	-33.7 kcal/mol	55.2 °C
GGTTGAGGAAACTCAATC (.(((((....))))).)	-28.3 kcal/mol	43.4 °C
GGTGGCCCGAAAGGGACC (((..(((....))))))	-12.7 kcal/mol	52.2 °C
GAGGCCGGAAACAGCCTC (((((.(....).)))))	-27.5 kcal/mol	50.2 °C
GATCATGTAAATGATC ((((((....))))))	-38.9 kcal/mol	56.6 °C
GGTCGCGGAAACACGACC (((((.(....).)))))	-41 kcal/mol	56.9 °C
GACGAGACGAAAGTCGTC (((..(((....))))))	-13.8 kcal/mol	49 °C
GCCTCGCGAAAGCAAAGC ((.(.((....)).).))	-9.86 kcal/mol	28.4 °C
GAGTGGCCGAAAGGCCTC (((..(((....))))))	-6.93 kcal/mol	38.3 °C
GCGAATCCGAAAGGACGC (((..(((....))))))	-26.1 kcal/mol	48.7 °C
GGCATGGGAAACCGTGTC (.((.((....)).)).)	-33.7 kcal/mol	43.3 °C
GGCGCGCCGAAAGGCGCC (((..(((....))))))	-4.97 kcal/mol	44.5 °C
GAGTCGGGAAACCAACTC ((((.((....)).))))	-30.7 kcal/mol	38.9 °C
GCAGGAGGAAACTTCTGC ((((.((....)).))))	-39.5 kcal/mol	49.9 °C
GCAGAGCGAAAGCTACGC ((..(((....)))..))	-13.9 kcal/mol	47.2 °C
GCGCTCGAAAGAGGACGC ((((((....)))..)))	-23.7 kcal/mol	50 °C
GGTGTGCGAAAGCAACC (((.(((....))))))	-17 kcal/mol	52.1 °C
GATCAAGACATTGATC ((((((....))))))	-38.8 kcal/mol	50.1 °C
GCGTCTGGAAACAGGTGC ((..(((....)))..))	-28.3 kcal/mol	41.8 °C

Sequence	folding enthalpy [1]	Tm [2]
GACCACGAAAGTGCAGTC ((((((....)))..)))	-17.5 kcal/mol	36.6 °C
GCGCCCGAAAGGGCTCGC ((((((....)))..)))	-13 kcal/mol	52.4 °C
GGTGCACGAAAGTGACC (((.(((....))))))	-17.4 kcal/mol	49 °C
GTTCCTGGAAACAGGAGC (.(((((....))))).)	-23.4 kcal/mol	48.3 °C
GGAGTTCGAAAGAATCC (((.(((....))))))	-17.5 kcal/mol	33.5 °C
GCAGCAGGAAACCACTGC ((((..(....)..))))	-18.8 kcal/mol	34.7 °C
GTTCAGGGAAACTTGAAC (((((.(....).)))))	-22.8 kcal/mol	40.7 °C
GCTAACACGAAAGTGAGC (((..(((....))))))	-20.2 kcal/mol	39.4 °C
GTGGGCGAAAGCCGACAC ((((((....)))..)))	-13.6 kcal/mol	53.8 °C
GTCGCAGCGAAAGCTGAC (((..(((....))))))	-9.2 kcal/mol	37.1 °C
GGTTCCGAAAGGAACACC ((((((....)))..)))	-8.81 kcal/mol	51.9 °C
GCGACAGCGAAAGCTCGC (((..(((....))))))	-14.6 kcal/mol	46.7 °C
GTGTCCGAAAGGAAACAC ((((((....)))..)))	-22.4 kcal/mol	46.5 °C
GACCGACGAAAGTCTGTC (((.(((....))).)))	-31.1 kcal/mol	48.7 °C
GACGGAGGAAACTCCACC (..((((....))))..)	-10.4 kcal/mol	26.4 °C
GACAAGCGAAAGCTGTC (((.(((....))))))	-23.1 kcal/mol	56 °C
GCGATGCGAAAGCTTTGC ((.(.((....)).).))	-21.2 kcal/mol	46.3 °C
CGATCGGAAACGAGCTCG ((((((....)))..)))	-11.5 kcal/mol	29.8 °C
GGTTTCGGAAACGAGATC (.(.(((....))).).)	-11.6 kcal/mol	27.7 °C
GATCAACTTGTTGATC ((((((....))))))	-51.7 kcal/mol	60.5 °C
GATCCGCGAACGGATC ((((((....))))))	-42.3 kcal/mol	58.9 °C
GGCCATACGAAAGTAGCC (((..(((....))))))	-20.6 kcal/mol	38.7 °C
GGCAGGGGAAACCCCGCC (((.(((....))).)))	-35.7 kcal/mol	57 °C

Sequence	folding enthalpy [1]	Tm [2]
GAGGGTACGAAAGTACTC (((..(((....))))))	-11.9 kcal/mol	36.9 °C
GTTCCCGAAAGGGAAAAC ((((((....)))..)))	-10.8 kcal/mol	41 °C
GCATTGACGAAAGTCTGC (((..(((....))))))	-16.5 kcal/mol	38.9 °C
GTCGCAGGAAACTGCGGC (.(((((....))))).)	-32.2 kcal/mol	64.5 °C
GGTCACGCGAAAGCGACC (((..(((....))))))	-14.2 kcal/mol	47.4 °C
GATCAGAACACTGATC ((((((....))))))	-32.1 kcal/mol	48.5 °C
GTGAACACGAAAGTGCAC (((..(((....))))))	-14.1 kcal/mol	41.2 °C
GCCTGCGAAAGCACAGGC ((((((....)))..)))	-24 kcal/mol	55.5 °C
GATCTCGGCTGAGATC ((((((....))))))	-44.5 kcal/mol	56.5 °C
GCTACGCCGAAAGGCAGC (((..(((....))))))	-11.9 kcal/mol	42.3 °C
CGAATACGGAAACGTTCG (((..(((....))))))	-24.9 kcal/mol	34 °C
GTTTGCGGAAACACAAAC (((((.(....).)))))	-34.2 kcal/mol	42.1 °C
GCATGCGGAAACGTGTGC (((..((....))..)))	-37.8 kcal/mol	50.4 °C
GCTCAGTCGAAAGACAGC (((..(((....))))))	-15.3 kcal/mol	37.3 °C
GTGGCGGGAAACCGTCAC (((.(((....))).)))	-40.6 kcal/mol	63.5 °C
GCTTGAGGAAACTCGAGC (((.(((....))).)))	-41.5 kcal/mol	51.5 °C
GACCGCGAAAGCGGTGTC ((((((....)))..)))	-8.7 kcal/mol	63.8 °C
GCGAAAATTCGC ((((....))))	-18.6 kcal/mol	47.8 °C
GCTATCGGAAACGATGGC ((.((((....)))).))	-47.6 kcal/mol	52.9 °C
CGCGGAAGATCCGCG ((((((...))))))	-26.5 kcal/mol	69.1 °C
GCGACGCGAAAGCTTAGC ((.(.((....)).).))	-24.8 kcal/mol	48.9 °C
GATCTCGGAAACGAGGTC ((.((((....)))).))	-50.8 kcal/mol	50.2 °C
GGGACGGGAAACCGCCCC (((.(((....))).)))	-44.1 kcal/mol	57.3 °C

Sequence	folding enthalpy [1]	Tm [2]
GGCTCCGAAAGGAGAGCC ((((((....)))..)))	-20.7 kcal/mol	55.6 °C
GCCTTGCGAAAGCTAAGC ((.(.((....)).).))	-9.38 kcal/mol	45.8 °C
GACTAGAAATAGTC (((((....)))))	-15.7 kcal/mol	37.6 °C
GCGTTACGAAAGTACGC (((.(((....))))))	-32.2 kcal/mol	61.1 °C
GCCGGAGGAAACTTCGGC ((((.((....)).))))	-38.6 kcal/mol	56.3 °C
GATCAAGGGTTGATC ((((((...))))))	-24 kcal/mol	40.3 °C
GATCATGGTTATGATC ((((((....))))))	-40.7 kcal/mol	48.3 °C
GTCCAGCGAAAGCTTGAC (((.(((....))).)))	-26.2 kcal/mol	49.1 °C
GCCATGCGAAAGCAAAGC ((..(((....)))..))	-11.5 kcal/mol	32.2 °C
GATCATGCGAATGATC ((((((....))))))	-46.8 kcal/mol	53.8 °C
GGCAGACGAAAGTCGCC (((.(((....))))))	-23.1 kcal/mol	65.2 °C
GTACACGAAAGTGCGTAC ((((((....)))..)))	-10.7 kcal/mol	30.8 °C
GATCACGGGAGTGATC ((((((....))))))	-37.6 kcal/mol	68.5 °C
GCGTGAGAACGC ((((....))))	-18.9 kcal/mol	64.2 °C
GTTATTCGAAAGAAAAAC (((.(((....))).)))	-19.6 kcal/mol	29.9 °C
GATCGAAGTATCGATC ((((((....))))))	-31.7 kcal/mol	50.9 °C
GATCTTTTCCAAGATC ((((((....))))))	-36.2 kcal/mol	42.9 °C
GATGGGCGAAAGCCAATC (((.(((....))).)))	-23.9 kcal/mol	51.2 °C
GGAGGCGAAAGCCCTTCC ((((((....)))..)))	-15.2 kcal/mol	53.1 °C
GATCGCCCAAGCGATC ((((((....))))))	-23 kcal/mol	66.7 °C
GATCCGACACGGATC ((((((...))))))	-35.6 kcal/mol	59.1 °C
GCTTGGCGAAAGCAAAGC ((((.((....)).))))	-36.5 kcal/mol	63.7 °C
GGAATACGAAAGTATCC (((.(((....))))))	-17.9 kcal/mol	42.8 °C
